The target in one assay is Histamine H1 receptor (Rattus norvegicus, UniProt P31390). Kind of assay: Binding affinity to histamine H1 receptor in rat brain membranes was evaluated using [3H]-pyrilamine as radioligand. The assay is classed as cell membranes.
The subject of assay [1] is Cavia porcellus. Kind of assay: Compound tested for inhibition of guinea pig bronchospasm at a peroral dose of 10 mg/Kg and after 2 hr followed by iv challenge with 0.4 ug/Kg of PAF. Type of assay: functional, Bronchiole.
The subject of assay [2] is Cavia porcellus. Kind of assay: Compound tested for its %inhibition of guinea pig bronchospasm at a peroral dose of 10 mg/Kg and after 2 hr followed by iv challenge with 10 ug/Kg of histamine.
Assay [3] has as its system Cavia porcellus. Described as above. The source holds these as a separate data set.
For assay [4], the system named is Cavia porcellus. Kind of assay: Compound tested for its %inhibition of guinea pig bronchospasm at a peroral dose of 3 mg/Kg and after 2 hr followed by iv challenge with 0.4 ug/Kg of histamine.
Assay [5] deals with Cavia porcellus. Kind of assay: Compound tested for its %inhibition of guinea pig bronchospasm at a peroral dose of 10 mg/kg and after 2 hr followed by iv challenge with 0.4 micro g/kg of PAF. The assay is classed as functional. The note with it: Bronchiole, route oral. The essentials:
(§1)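 Compound given orally 2 h before an iv PAF challenge at 0.4 µg/kg. Values are reported as mean ± standard error of the mean unless noted otherwise, with N animals per determination.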

Assay [6] deals with Cavia porcellus. Briefly: Compound tested for its %inhibition of guinea pig bronchospasm at a peroral dose of 10 mg/kg and after 2 hr followed by iv challenge with 0.4 micro g/kg of histamine. The assay is classed as functional. To be noted: Bronchiole, route oral.
Assay [7] can be described thus: %inhibition of guinea pig bronchospasm at a peroral dose of 10 mg/kg and after 2 hr followed by iv challenge with 0.4 micro g/kg of PAF. The assay is classed as functional. To be noted: Cavia porcellus, Bronchiole, route oral. The essentials:
as §1

Where only a bound is given, the exact number is not on record here.

Sequence of Histamine H1 receptor (P31390 whole entry): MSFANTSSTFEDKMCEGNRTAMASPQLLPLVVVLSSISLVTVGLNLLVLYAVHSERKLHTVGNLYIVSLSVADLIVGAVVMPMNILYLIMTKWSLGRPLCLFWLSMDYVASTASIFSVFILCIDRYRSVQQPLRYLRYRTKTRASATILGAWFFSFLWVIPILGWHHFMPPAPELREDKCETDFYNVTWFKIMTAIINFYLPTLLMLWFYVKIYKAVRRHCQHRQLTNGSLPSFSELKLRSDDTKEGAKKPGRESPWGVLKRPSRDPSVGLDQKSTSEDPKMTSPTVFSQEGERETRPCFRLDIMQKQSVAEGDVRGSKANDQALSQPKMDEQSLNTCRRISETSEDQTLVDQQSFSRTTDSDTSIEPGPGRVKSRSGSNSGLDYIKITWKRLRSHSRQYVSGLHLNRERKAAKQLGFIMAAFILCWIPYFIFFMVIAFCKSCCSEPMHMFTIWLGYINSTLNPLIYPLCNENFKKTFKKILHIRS

With `CCC(=O)N1CCC(=C2c3ccc(Cl)cc3CCc3cccnc32)CC1`, the affinity on Histamine H1 receptor, expressed as Ki, was 48 nM.
`CC(=O)N(C)CC/C=C1\c2ccc(Cl)cc2CCc2cccnc21` displayed a Ki at Histamine H1 receptor of 290 nM.
For `COc1ccc2c(c1)CCc1cccnc1C2=C1CCN(C(C)=O)CC1`, the affinity on Histamine H1 receptor corresponds to a Ki of 1600 nM.
`CC(=O)N1CCC(=C2c3cc(Cl)c(Cl)cc3CCc3cccnc32)CC1`: the affinity at Histamine H1 receptor, expressed as Ki, was 3100 nM.
On to `CC(=O)N1CCC(=C2c3ccccc3CCc3cccnc32)CC1`, for which the Inhibition in the assay on Cavia porcellus [1] is 44%; in the assay on Cavia porcellus [2], 96%. At Histamine H1 receptor, this compound displayed a Ki of 2000 nM.
On to `CC(=O)N1CCC(=C(c2ccc(Cl)cc2)c2ccccn2)CC1`, for which, on Histamine H1 receptor, the inhibition constant Ki was > 6300 nM.
The same measure, in the same setting: with `O=C(c1ccccc1)N1CCC(=C2c3ccc(Cl)cc3CCc3cccnc32)CC1` the figure was 190 nM; with `CC(=O)N(C)CC/C=C1/c2ccc(Cl)cc2CCc2cccnc21`, 850 nM.
In the assay on Cavia porcellus [3], `CC(=O)N1CCC(=C2c3ccc(Br)cc3CCc3cccnc32)CC1` yielded an Inhibition of 99%.
On Histamine H1 receptor, `CC(=O)N1CCC(=C2c3ccc(C)cc3CCc3cccnc32)CC1` registered a Ki of 190 nM.
With `CC(=O)N1CCC(=C2c3cc(F)ccc3CCc3cccnc32)CC1`, the Ki at Histamine H1 receptor was determined as 2900 nM.
Still for that read-out and setting: with `O=CN1CCC(=C2c3ccc(Cl)cc3CCc3cccnc32)CC1` the figure was 21 nM; with `CCCC(=O)N1CCC(=C2c3ccc(Cl)cc3CCc3cccnc32)CC1`, 51 nM.
Same read-out and setting: with `CC(=O)N1CCC(=C2c3cc(Cl)ccc3CCc3cccnc32)CC1` the figure was 1500 nM; with `CC(=O)N1CCC(=C2c3ccccc3CCc3ccccc32)CC1`, 5000 nM; with `CC(=O)C1CCC(=C2c3ccc(Cl)cc3CCc3cccnc32)CC1` (stereo not given), 1200 nM.
The same measure, in the same setting: next, `CC(C)(C)C(=O)N1CCC(=C2c3ccc(Cl)cc3CCc3cccnc32)CC1`: 81 nM.
Consider `CC(=O)N1CCC(=C2c3cc(F)c(F)cc3CCc3cccnc32)CC1`, for which the Ki on Histamine H1 receptor turned out to be 10000 nM. Also, the Inhibition in the assay on Cavia porcellus [2] was 0%.
The compound `CC(=O)N1CCC(=C2c3ccc(F)cc3CCc3cccnc32)CC1` had a Ki at Histamine H1 receptor of 720 nM. Also, in the assay on Cavia porcellus [4], the Inhibition turned out to be 79%.
Regarding `CC(=O)N1CCC(=C2c3ccc(O)cc3CCc3cccnc32)CC1`, the Ki on Histamine H1 receptor was > 6300 nM.
Regarding `Cc1nnc2n1-c1sc(CCC(=O)N3CCOCC3)cc1C(c1ccccc1Cl)=NC2` [APAFANT], the results for the inhibition in vivo at 10 mg/kg (in the assay on Cavia porcellus [5]; with Cavia porcellus [6]; in assay [7]) were 60%, 7% and 99%, respectively.
For the compound `CN1CCC(=C2c3ccccc3CCc3cccnc32)CC1` [AZATADINE], the affinity on Histamine H1 receptor, expressed as Ki, was 3.9 nM.
For the compound `CC(=O)N1CCC(=C2c3ccc(Cl)cc3CCc3cccnc32)CC1` [SCH-37370], the Inhibition with Cavia porcellus [3] was found to be 99%. Also, the affinity on Histamine H1 receptor corresponds to a Ki of 320 nM.

Broadly, the Ki is the equilibrium dissociation constant of an inhibitor or competing ligand from its target. The Inhibition is the change of the read-out against control, counted positive when it falls. Low values mean a response near the control, high ones a response far below the control. Usually inhibition in vivo stands for the change of the read-out against control, counted positive when it falls. Read a high inhibition in vivo as strong suppression.

The record behind these values is ChEMBL document CHEMBL1125750, “Dual antagonists of platelet activating factor and histamine. Identification of structural requirements for dual activity of N-Acyl-4-(5,6-dihydro-11H-benzo [5,6]cyclohepta-[1,2-b]pyridin-11-ylidene)piperidines” (J Med Chem, 1991).
